Calls of active or inactive are those of the source. The rule behind the calls is not given here.
Key:
Alpha-glucosidase MAL12 [1] = biological target: T1, Alpha-glucosidase MAL12 (Saccharomyces cerevisiae S288c, UniProt P53341); assay: Inhibition of Saccharomyces cerevisiae alpha-glucosidase using p-nitrophenyl alpha-D-glucopyranoside as substrate preincubated for 15 mins measured up to 30 mins by spectrophotometry
Procedure, shortened: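 Yeast enzyme 0.2 U/mL held with graded inhibitor levels for 15 min at 37 °C in 0.1 M phosphate buffer pH 6.8, DMSO 7% final; p-nitrophenyl α-D-glucopyranoside 0.7 mM final added, A400 followed up to 30 min. DMSO-only control; % inhibition = 100 − (OD test/OD control) × 100.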

Alpha-glucosidase MAL12 [2] = biological target: T1, Alpha-glucosidase MAL12; assay: Competitive inhibition of Saccharomyces cerevisiae alpha-glucosidase using p-nitrophenyl alpha-D-glucopyranoside as substrate preincubated for 15 mins by Lineweaver-Burk plot method
3T3 = assay: Cytotoxicity against […] 3T3 cells by MTT assay; assay type: cell-based; settings: Mus musculus, NIH3T3
Procedure, shortened: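 […] fibroblast 3T3 cells (2×10^5 cells/mL) grown overnight at 37 °C under CO2, then given serial dilutions (100–12.5 µg/mL) in DMEM with 5% FBS and penicillin/streptomycin. MTT (2 mg/mL in PBS) added for 4 h. Formazan dissolved in DMSO and read at 540 nm; viability taken as the OD ratio.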

Serpentes = assay: Inhibition of snake venom phosphodiesterase-1 using bis-(p-nitropheny1) phosphate as substrate preincubated for 30 mins by spectrophotometry
Procedure, shortened: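 Snake venom enzyme, 0.000742 U/well final, in 33 mM Tris–HCl pH 8.8 with 30 mM Mg-acetate. Pre-incubated 30 min with test samples. Substrate bis-(p-nitrophenyl) phosphate at 0.33 mM. Rate of p-nitrophenol release (change in OD/min) followed at 410 nm, 37 °C, in microplate format. Cysteine and EDTA used as positive controls. Run in triplicate.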

[3] = biological target: Carbonic anhydrase 2 (Bos taurus) (UniProt P00921); assay: Inhibition of purified bovine erythrocyte carbonic anhydrase 2 using 4-PNA as substrate preincubated for 15 mins by spectrophotometry
Sequence of Carbonic anhydrase 2 (Bos taurus) (P00921 2-260 limits assumed): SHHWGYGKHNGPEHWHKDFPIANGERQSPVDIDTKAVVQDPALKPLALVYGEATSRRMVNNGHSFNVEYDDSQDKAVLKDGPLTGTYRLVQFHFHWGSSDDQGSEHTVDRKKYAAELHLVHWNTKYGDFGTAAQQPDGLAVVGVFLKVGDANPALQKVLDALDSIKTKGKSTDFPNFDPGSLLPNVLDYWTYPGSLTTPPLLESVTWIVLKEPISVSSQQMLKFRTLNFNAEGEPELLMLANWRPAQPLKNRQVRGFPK
Procedure, shortened: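 Bovine erythrocyte CA-II (0.1 mg/mL stock) in 20 mM HEPES-Tris pH 7.4, DMSO 10% final, preincubated with compound for 15 min. Reaction started with 0.7 mM 4-nitrophenyl acetate (in ethanol). 4-Nitrophenol read at 400 nm each minute for 30 min. Triplicates at several concentrations.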

[4] = biological target: T2, Beta-glucuronidase (Homo sapiens) (UniProt P08236); assay: Inhibition of beta-glucuronidase (unknown origin) using p-nitrophenyl-beta-D-glucuronide as substrate preincubated for 30 mins by spectrophotometry
T2 sequence (whole entry): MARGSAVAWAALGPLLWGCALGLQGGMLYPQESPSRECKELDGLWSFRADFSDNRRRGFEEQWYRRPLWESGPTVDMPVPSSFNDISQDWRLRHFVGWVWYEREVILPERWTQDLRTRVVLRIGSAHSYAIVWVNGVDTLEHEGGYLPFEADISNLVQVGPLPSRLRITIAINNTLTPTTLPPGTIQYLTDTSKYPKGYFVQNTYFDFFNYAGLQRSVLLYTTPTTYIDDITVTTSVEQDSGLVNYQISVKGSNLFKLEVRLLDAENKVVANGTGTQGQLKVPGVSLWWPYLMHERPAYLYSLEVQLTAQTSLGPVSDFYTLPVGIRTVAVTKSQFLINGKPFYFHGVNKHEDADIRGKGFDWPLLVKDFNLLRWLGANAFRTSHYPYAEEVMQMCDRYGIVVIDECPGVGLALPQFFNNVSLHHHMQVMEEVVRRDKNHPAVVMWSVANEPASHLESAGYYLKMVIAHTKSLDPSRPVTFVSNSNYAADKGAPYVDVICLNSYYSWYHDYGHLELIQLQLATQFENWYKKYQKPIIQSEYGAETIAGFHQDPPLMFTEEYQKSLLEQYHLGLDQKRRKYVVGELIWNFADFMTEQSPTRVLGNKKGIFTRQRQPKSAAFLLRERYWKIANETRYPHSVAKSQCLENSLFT
Procedure, shortened: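 Enzyme (1 U) in 0.1 M acetate buffer held with compound (DMSO 2% final) at 37 °C for 30 min. Then 0.4 mM p-nitrophenyl-β-D-glucuronide added and p-nitrophenol read at 405 nm. Run in triplicate.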

[5] = biological target: Oligo-1,6-glucosidase IMA1 (Saccharomyces cerevisiae S288c) (UniProt P53051); assay: Ratio of acarbose IC50 to compound IC50 for Saccharomyces cerevisiae alpha-glucosidase using p-nitrophenyl alpha-D-glucopyranoside as substrate preincubated for 15 mins measured up to 30 mins by spectrophotometry
Sequence of Oligo-1,6-glucosidase IMA1 (Saccharomyces cerevisiae S288c) (P53051 whole entry): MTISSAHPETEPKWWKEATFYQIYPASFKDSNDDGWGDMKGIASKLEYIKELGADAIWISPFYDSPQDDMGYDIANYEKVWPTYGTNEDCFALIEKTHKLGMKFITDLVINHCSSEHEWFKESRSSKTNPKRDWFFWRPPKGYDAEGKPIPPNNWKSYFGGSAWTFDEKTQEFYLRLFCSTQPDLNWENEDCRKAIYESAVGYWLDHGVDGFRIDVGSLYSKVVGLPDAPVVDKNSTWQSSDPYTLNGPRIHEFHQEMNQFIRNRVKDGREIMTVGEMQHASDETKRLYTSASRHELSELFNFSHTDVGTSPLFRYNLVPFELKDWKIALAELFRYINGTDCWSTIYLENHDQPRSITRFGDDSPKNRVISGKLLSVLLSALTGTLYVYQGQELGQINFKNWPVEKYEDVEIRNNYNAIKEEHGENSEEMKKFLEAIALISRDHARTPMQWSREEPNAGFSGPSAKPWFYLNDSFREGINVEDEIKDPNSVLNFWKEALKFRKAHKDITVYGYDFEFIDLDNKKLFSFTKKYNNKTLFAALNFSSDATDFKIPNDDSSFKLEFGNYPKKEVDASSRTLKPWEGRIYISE

[6] = biological target: Oligo-1,6-glucosidase IMA1 (Saccharomyces cerevisiae S288c) (UniProt P53051); assay: Non-competitive inhibition of Saccharomyces cerevisiae alpha-glucosidase using p-nitrophenyl alpha-D-glucopyranoside as substrate preincubated for 15 mins by Dixon plot method
Procedure, shortened: (§1)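 Kinetics on the yeast enzyme: 1/rate plotted against 1/substrate (Lineweaver-Burk) at several inhibitor levels, e.g. 60, 70 and 80 µM, to see effects on Km and Vmax. Ki taken from a replot of Lineweaver-Burk slopes against inhibitor concentration and checked by Dixon plot (1/rate against inhibitor concentration). Points are the mean of three experiments.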

Alpha-glucosidase MAL12 [7] = biological target: T1, Alpha-glucosidase MAL12; assay: Non-competitive inhibition of Saccharomyces cerevisiae alpha-glucosidase using p-nitrophenyl alpha-D-glucopyranoside as substrate preincubated for 15 mins by Lineweaver-Burk plot method; procedure, shortened: as §1

T1 sequence (P53341 whole entry): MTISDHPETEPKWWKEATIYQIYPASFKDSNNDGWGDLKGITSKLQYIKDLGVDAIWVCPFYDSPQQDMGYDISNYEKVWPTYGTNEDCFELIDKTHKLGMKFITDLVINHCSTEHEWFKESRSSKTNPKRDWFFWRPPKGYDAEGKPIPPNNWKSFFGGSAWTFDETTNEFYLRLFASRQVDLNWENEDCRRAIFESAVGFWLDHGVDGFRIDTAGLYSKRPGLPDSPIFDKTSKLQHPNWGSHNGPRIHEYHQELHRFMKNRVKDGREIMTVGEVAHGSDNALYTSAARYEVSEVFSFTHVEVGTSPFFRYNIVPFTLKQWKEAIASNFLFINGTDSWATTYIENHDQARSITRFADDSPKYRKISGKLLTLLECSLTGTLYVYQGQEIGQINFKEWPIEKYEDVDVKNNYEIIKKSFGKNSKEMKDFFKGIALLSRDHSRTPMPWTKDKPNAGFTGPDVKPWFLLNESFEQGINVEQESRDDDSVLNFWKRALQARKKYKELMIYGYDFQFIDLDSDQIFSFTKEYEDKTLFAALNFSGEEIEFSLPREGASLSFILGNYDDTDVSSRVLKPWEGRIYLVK

Row | SMILES | IC50 (Alpha-glucosidase MAL12 [1]) | Ki (Alpha-glucosidase MAL12 [2]) | IC50 (3T3) | inhibition (Serpentes) | inhibition [3] | inhibition [4] | Ratio IC50 [5] | inhibition [6] | Ki (Alpha-glucosidase MAL12 [7])
1 | CCOC(=O)C1=C(C)NC(C)=C(C(=O)OCC)C1c1ccc([N+](=O)[O-])cc1 | 51 µM | 66 µM | > 30 µM | 20.3% | 9.7% | 14.1% | 18 | – | –
2 | CCCCC1C(C(=O)OCC)=C(C)NC(C)=C1C(=O)OCC | 122 µM | – | – | – | – | – | – | – | –
3 | CCOC(=O)C1=C(C)NC(C)=C(C(=O)OCC)C1CCc1ccccc1 | 112 µM | – | 26.7 µM | – | – | – | – | – | –
4 | CCOC(=O)C1=C(C)NC(C)=C(C(=O)OCC)C1c1cccs1 | 74.3 µM | – | > 30 µM | 8% | inactive | inactive | – | – | –
5 | CCOC(=O)C1=C(C)NC(C)=C(C(=O)OCC)C1c1ccc(OC)cc1 | 65.1 µM | – | > 30 µM | 8.1% | inactive | 12.4% | – | – | –
6 | CCOC(=O)C1=C(C)NC(C)=C(C(=O)OCC)C1c1cccc([N+](=O)[O-])c1 | 35 µM | – | > 30 µM | 11.4% | 11.7% | 22.3% | 26 | Active | 25 µM
7 | CCOC(=O)C1=C(C)NC(C)=C(C(=O)OCC)C1c1ccccc1F | 60.2 µM | – | > 30 µM | – | – | – | – | – | –

The next lines start with results.

Row | IC50 (Alpha-glucosidase MAL12 [1]) | SMILES | Ki (Alpha-glucosidase MAL12 [2]) | IC50 (3T3) | inhibition (Serpentes) | inhibition [3] | inhibition [4] | Ratio IC50 [5] | inhibition [6] | Ki (Alpha-glucosidase MAL12 [7])
8 | 124 µM | CCOC(=O)C1=C(C)NC(C)=C(C(=O)OCC)C1c1ccc(OCC)cc1 | – | > 30 µM | – | – | – | – | – | –
9 | 274 µM | CCOC(=O)C1=C(C)NC(C)=C(C(=O)OCC)C1c1ccc(O)c(O)c1 | – | 28.6 µM | – | – | – | – | – | –
10 | 72.4 µM | CCOC(=O)C1=C(C)NC(C)=C(C(=O)OCC)C1c1ccc(Cl)cc1 | – | 27.9 µM | – | – | – | – | – | –
11 | 97.4 µM | CCOC(=O)C1=C(C)NC(C)=C(C(=O)OCC)C1c1ccc(SC)cc1 | – | > 30 µM | – | – | – | – | – | –
12 | 118 µM | CCOC(=O)C1=C(C)NC(C)=C(C(=O)OCC)C1c1ccc(C)cc1 | – | > 30 µM | – | – | – | – | – | –

From ChEMBL document CHEMBL3407409, “Synthesis of diethyl 4-substituted-2,6-dimethyl-1,4-dihydropyridine-3,5-dicarboxylates as a new series of inhibitors against yeast α-glucosidase” (Eur J Med Chem, 2015)
